# Screening results (PubChem)
# CRFBP-R2 block: blocks CRF-induced signaling of the CRF-BP/CRF-R2 complex; HEK293 CRF-R2/CRF-BP, CRF-induced calcium fluorescence; inhibition, % at 11.8 µM; hit rate 0.59% among 350,000; AID 588475;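 active means inhibition of the ligand-induced calcium signal above about 50% at the single tested concentration, limit read from the data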
# PKA-R1A activ: activators of PKA-R1A complex | P00514+P68181 | PKA-R1A dissociation, Cy5-IP20 fluorescence polarization; scaled: DMSO 0%, 113 µM cGMP 100% | activation, % at 11.4 µM | hit rate 0.083% among 340,000 | AID 504707;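 active means percent activation above the mean of all tested compounds plus 3 SD, cut at about 19% in these data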;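 further: higher means more PKAc released from R1A so a rise in polarization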
# PKA-R2B act: PKA-R2B complex activation; P22694+P31323; PKA-R2B holoenzyme dissociation, Cy5-IP20 fluorescence polarization; R2B truncated from residue 108, S112A mutant; 0% DMSO only, 100% 113 µM cGMP; activation, % at 11.4 µM; hit rate 0.079% among 340,000;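 active means activation above a cutoff set at the mean over all compounds plus 3 SD, cut at about 18% in these data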;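 further: higher means more holoenzyme dissociation and a rise in polarization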
# Target sequence (P31323 whole entry, looked up, other chains not shown, the tested form may be a part): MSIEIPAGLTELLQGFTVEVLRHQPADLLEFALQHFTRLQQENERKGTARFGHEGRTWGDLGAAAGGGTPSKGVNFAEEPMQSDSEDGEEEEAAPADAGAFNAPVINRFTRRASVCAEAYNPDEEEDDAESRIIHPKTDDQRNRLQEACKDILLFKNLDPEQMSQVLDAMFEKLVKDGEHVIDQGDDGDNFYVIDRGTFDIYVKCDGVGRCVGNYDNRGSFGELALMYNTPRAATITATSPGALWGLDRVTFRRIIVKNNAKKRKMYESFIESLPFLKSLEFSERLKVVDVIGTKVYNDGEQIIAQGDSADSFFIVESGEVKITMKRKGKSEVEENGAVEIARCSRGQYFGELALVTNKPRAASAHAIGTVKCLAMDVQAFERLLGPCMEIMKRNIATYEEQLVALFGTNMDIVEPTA
# S100A4 MyoIIA: inhibitors of human S100A4 binding to myosin IIA peptide. inhibition, % at 10.7 µM. S100A4/TAMRA-MyoIIA peptide fluorescence polarization. AID 652163. hit rate 0.14% among 360,000. P26447;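 active means mean inhibition of at least 70% across replicates, with every replicate also reaching that level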
# Target sequence (P26447 whole entry, looked up): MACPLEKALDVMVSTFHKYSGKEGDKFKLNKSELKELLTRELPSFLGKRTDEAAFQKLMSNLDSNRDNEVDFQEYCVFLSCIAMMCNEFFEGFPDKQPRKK
#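 Test system: S100A4 monomer protein. Medium: HEPES buffer with Ca2+, pH 7.2. Reagent: fluorescent myosin IIA peptide, 5 nM. Compound dosing: single-point compound testing. Timing: 5 min between mix addition and reading. Benchmarks: DMSO neutral and TFP positive wells.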
# SIRT5 block: inhibitors of human sirtuin-5 desuccinylase | Q9NXA8 | Purified SirT5, succinyl-peptide AMC, trypsin-coupled fluorescence | inhibition, % at 15 µM | hit rate 1.1% among 330,000 | AID 652115; in the data active means inhibition above about 15%
# * marks the source's active call; other numbers are inactive results; nt = no result given; + = active, no number; ! = not confirmed by another sample. Shown are actives, neighbours in structure and some others; about 1.5% of the full set was active somewhere.
SMILES,CRFBP-R2 block,PKA-R1A activ,PKA-R2B act,S100A4 MyoIIA,SIRT5 block
CC1(C)CC(=O)c2c(-c3cccnc3)n[nH]c2C1,-29.9,11.6,6.3,-6.6,15.2*
CCOC(=O)CC1=NN(c2ccccc2)C(=O)/C1=C\c1ccc(N(C)C)cc1,25.8,0.1,-7.8,3.3,112.5*
COc1ccc(NC(=O)N(C)C[C@H]2OCCCC[C@@H](C)Oc3ccc(NC(=O)C4CCCCC4)cc3C(=O)N([C@H](C)CO)C[C@@H]2C)cc1,nt,nt,nt,1.7,-5.2
Cc1noc(C)c1NC(=O)N(C)C[C@H]1OCCCC[C@@H](C)Oc2ccc(NS(=O)(=O)c3c(C)noc3C)cc2C(=O)N([C@H](C)CO)C[C@@H]1C,nt,nt,nt,8.8,28.3*
O=C(COc1ccc(Cl)cc1)Nc1ccc(Cl)cn1,15.8,-4.3,-7.8,nt,nt
COc1ccc(-c2ccc([C@@H]3[C@H]4CN(C(=O)Cc5ccccn5)CC(=O)N4[C@H]3CO)cc2)cc1,nt,nt,nt,nt,27.7*
O=C(N[C@H]1C=C[C@H](CC(=O)N2CCOCC2)O[C@H]1CO)c1ccccn1,nt,nt,nt,3.7,29.4*
Cc1ccc(S(=O)(=O)Nc2ccc3c(c2)C(=O)N([C@H](C)CO)C[C@@H](C)[C@@H](CN(C)S(=O)(=O)c2ccc(C)cc2)OCCCC[C@H](C)O3)cc1,nt,nt,nt,-1.6,1.7
CCCCCC(=O)Nc1cc(S(=O)(=O)O)cc2cc(S(=O)(=O)O)cc(O)c12,-0.7,0.8,13.7,12.4,35.9*
CC(C)[C@H](NC(=O)OC(C)(C)C)C(=O)N/N=C/c1ccc2nccnc2c1,92.3*,-3.4,-3.6,-6.3,0.1
Cc1ccc(S(=O)(=O)N(C)C[C@H]2Oc3cc(C#Cc4ccncc4)ccc3S(=O)(=O)N([C@@H](C)CO)C[C@@H]2C)cc1,nt,nt,nt,-18.5,10.0
CCOC(=O)c1[nH]c2ccccc2c1NC(=O)Nc1ccc(OC)cc1,84.8*,1.1,9.8,nt,nt
C[C@@H]1CN([C@H](C)CO)C(=O)c2cccc(NC(=O)c3nc4ccccc4s3)c2O[C@@H]1CN(C)C(=O)NC1CCCCC1,nt,nt,nt,28.7,34.1*
Cc1ccccc1NC(=O)c1cc(S(=O)(=O)c2ccccc2)ccc1Cl,9.3,-2.4,-9.3,nt,nt
CCCN1C[C@@H](C)[C@H](OC)CN(C)C(=O)c2cc(NC(=O)C3CC3)ccc2OC[C@@H]1C,nt,nt,nt,5.6,-0.9
COc1ccc(/C=C/C(=O)NNC(=O)c2cc(C)oc2C)cc1,2.3,-5.6,-19.6,1.1,22.6*
Cc1noc(C)c1S(=O)(=O)N(C)C[C@@H]1Oc2ccc(NC(=O)Nc3ccc4c(c3)OCO4)cc2CC(=O)N([C@@H](C)CO)C[C@H]1C,nt,nt,nt,4.0,4.7
Cc1cccc(NC(=O)C2CC(=O)n3ncnc3N2)c1 (stereo not drawn),11.2,nt,nt,-0.9,78.7*
O=C1C(Cl)=C(NCCCO)C(=O)c2ccccc21,6.0,-8.7,-14.3,nt,nt
COc1ccc(S(=O)(=O)Nc2ccc3c(c2)CC(=O)N([C@@H](C)CO)C[C@@H](C)[C@@H](CN(C)Cc2ccc(Oc4ccccc4)cc2)O3)cc1,nt,nt,nt,-8.4,14.4
CCCCNc1nc(N)ncc1[N+](=O)[O-],11.5,-7.5,-2.4,1.7,30.0*
CC(=O)N(C)C[C@@H]1Oc2cc(C#CC3CCCC3)ccc2S(=O)(=O)N([C@H](C)CO)C[C@@H]1C,nt,nt,nt,3.1,5.2
COc1cc(NCCCC(C)N)c2ncccc2c1 (stereo not drawn),4.0,0.6,4.4,nt,nt
[O-][n+]1c2c(c3c4non(O)c4ccc31)CCCC2,53.0*,1.8,3.3,-1.6,4.6
CC(C)NC(=O)Nc1ccc2c(c1)C(=O)N([C@H](C)CO)C[C@H](C)[C@@H](CN(C)C(=O)Cc1ccccc1)OCCCC[C@@H](C)O2,nt,nt,nt,3.6,9.4
SMILES,CRFBP-R2 block,PKA-R1A activ,PKA-R2B act,S100A4 MyoIIA,SIRT5 block
C[C@H](CO)N1C[C@H](C)[C@H](CN(C)S(C)(=O)=O)Oc2ncc(C#CC3CC3)cc2C1=O,nt,nt,nt,5.5,2.0
CCC(=O)N[C@@H]1CC[C@@H](CCn2cc(C3CC3)nn2)O[C@H]1CO,nt,nt,nt,-11.1,-2.5
CCN1CCN(C(=O)c2cc3ccc(OC)cc3[nH]2)CC1,17.3,-0.3,3.8,-1.0,-1.9
C[C@H](CO)N1C[C@H](C)[C@@H](CN(C)C(=O)c2ccc(N3CCN(C)CC3)cc2)OCc2cnnn2CCCC1=O,nt,nt,nt,-0.7,32.8*!
COc1cccc(-n2nnc3c(=O)n(CC(=O)NCC4CCCO4)cnc32)c1 (stereo not drawn),-29.4,6.7,6.0,1.0,15.6*
COC(=O)C[C@@H]1CC[C@@H]2[C@H](COC[C@H](O)CN2C(=O)Nc2ccccc2OC)O1,nt,nt,nt,11.3,1.8
CC(=O)NC(Cc1cccc(F)c1)C(=O)NC1CCN(c2ncccc2[N+](=O)[O-])CC1 (stereo not drawn),36.3,-15.0,-4.7,4.8,0.0
COc1ccc([Si](C)(C)[C@@H]2[C@@H](CCO)O[C@]3(C(=O)N(Cc4ccc(NC(C)=O)cc4)c4ccccc43)[C@H]2C)cc1,nt,nt,nt,11.2,0.7
COc1ccccc1S(=O)(=O)N[C@H]1C=C[C@H](CC(=O)NCc2cc(F)cc(F)c2)O[C@H]1CO,nt,nt,nt,9.1,-6.9
CCN(Cc1ccccc1)S(=O)(=O)CCNC(=O)c1ccccc1,6.4,-5.1,5.5,-0.8,-1.9
COC(=O)C1=C(C)N(C)C(C)=C(C(=O)OC)C1c1ccncc1,16.9,-2.6,-10.4,nt,nt
Nc1cc(-c2ccncc2)c[nH]c1=O,7.8,0.1,10.7,151.7*!,3.1
COc1ccc(Nc2nc(Cl)nc(NCc3ccco3)n2)c(OC)c1,55.9*,5.9,-0.6,nt,nt
O=C(C[C@H]1C[C@H]2c3cc(NC(=O)NC4CCCC4)ccc3O[C@H]2[C@@H](CO)O1)NCC1CC1,nt,nt,nt,8.2,-1.6
Fc1cccc(F)c1-c1nc(-c2ccncc2)no1,21.4,3.5,-1.9,1.2,20.1*
O=C(NC1CC1)c1cccc2c1C(=O)c1ccc(N3CCC(N4CCCCC4)CC3)cc1S2(=O)=O,-11.9,1.1,1.1,-8.0,16.8*
CCOP(=O)(OCC)C(Nc1cccc([N+](=O)[O-])c1)c1ccccc1 (stereo not drawn),84.1*,-8.3,-4.7,-3.4,1.7
COCCNC(=O)C[C@H]1CC[C@@H]2[C@H](COC[C@@H](O)CN2Cc2cccc(-c3ccncc3)c2)O1,nt,nt,nt,-4.6,-1.9
Cc1noc(C)c1NC(=O)N(C)C[C@H]1Oc2ccc(NC(=O)Cc3cn(C)c4ccccc34)cc2CC(=O)N([C@@H](C)CO)C[C@H]1C,nt,nt,nt,-24.2,2.8
C[C@@H]1CN([C@@H](C)CO)C(=O)c2cc(NS(=O)(=O)c3cn(C)cn3)ccc2O[C@H]1CN(C)C(=O)Nc1ccc(C(F)(F)F)cc1,nt,nt,nt,-0.7,-2.5
C[C@@H]1CN([C@H](C)CO)C(=O)c2cc(C#CC3CC3)cnc2O[C@@H]1CN(C)S(C)(=O)=O,nt,nt,nt,117.5*,3.7
N#CCC(=O)Nc1ncc(Cc2ccccc2Cl)s1,-21.7,-6.3,-8.0,-21.3,15.4*
CCCN1CCC(NC(=O)Nc2ccc(Br)cc2)CC1,-4.2,-1.4,-7.5,-3.3,-5.6
O=C(NCCN1CCN(C(=O)NC2CCCCC2)CC1)NC1CCCCC1,66.8*,-1.5,2.8,nt,nt
